This is a sample that favours compounds with a hit; in the whole collection about 1.5% have one here.
NSD2 inh – blocks human histone methyltransferase NSD2 | AID 743445 | inhibition, % at 12.5 µM | actives 0.54% (n = 310,000) | O96028 | NSD2 peptide methylation, AlphaScreen, 120 min
DNMT1 inh – DNMT1 (human) enzyme inhibition. P26358. DNMT1 molecular beacon, Hinp1I cleavage, fluorescence. inhibition (reported as % activation of signal), % at 10 µM. actives 0.83% (n = 360,000). AID 588458
Casp6 inh – inhibitors of human caspase-6; P55212; purified caspase-6, Z-VEID-R110 cleavage fluorescence; inhibition, % at 12.5 µM; actives 0.53% (n = 350,000); AID 686996;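 active means mean inhibition across replicates at least about 35%, with every replicate also reaching that limit, limit read from the data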;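 further: 0% = median of neutral control wells and 100% = no fluorescence left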
Target sequence (P55212 24-179 limits assumed): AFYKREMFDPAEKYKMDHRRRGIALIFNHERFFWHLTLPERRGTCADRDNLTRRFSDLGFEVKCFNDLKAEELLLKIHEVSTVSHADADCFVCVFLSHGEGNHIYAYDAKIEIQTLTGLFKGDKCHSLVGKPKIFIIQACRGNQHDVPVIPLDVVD
Target sequence (P55212 194-293 limits assumed): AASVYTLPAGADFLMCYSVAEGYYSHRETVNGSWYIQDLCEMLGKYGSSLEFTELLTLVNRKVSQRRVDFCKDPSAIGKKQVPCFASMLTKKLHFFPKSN
HCV NS3 hel inh – inhibitors of Hepatitis C virus NS3 helicase. actives 0.56% (n = 290,000). inhibition, % at 10.9 µM. NS3 helicase DNA unwinding, Cy5 molecular beacon fluorescence;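 active means inhibition above the mean of all tested compounds plus 3 SD, set per campaign, cut at about 35% in these data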;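 further: 0% = DMSO wells and 100% = thioflavine S control wells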
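test system = hepatitis C virus NS3 helicase domain fragment enzyme | reagent = annealed dual-labelled DNA beacon duplex, ATP-started | times = 1 h at 25 °C | detection = Cy5 fluorescence, 0 and 60 min reads | read-out basis = percent inhibition from t60/t0 fluorescence ratio | control set = DMSO and thioflavine S | replication = one well per compound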
* hit, by the source's call. Unless noted, no stated cut-off is given here; in the data, active means inhibition above about 50%; inactive means the rest.

What do the screens show for `O=C(COc1ccccc1)NCc1ccco1`?
NSD2 inh: 3; DNMT1 inh: 3; Casp6 inh: 2

What do the screens show for `C[C@@H]1CN([C@H](C)CO)C(=O)c2cc(-c3ccncc3)cnc2O[C@@H]1CN(C)C(=O)c1ccc(F)cc1`?
Casp6 inh: 2

What do the screens show for `CNC(C)C#Cc1ccc2oc3cccc(OC)c3c(=O)c2c1` (stereo not drawn)?
DNMT1 inh: 7; Casp6 inh: -1; HCV NS3 hel inh: -12

Results for O=C(CN1C(=O)NC2(CCOc3ccccc32)C1=O)c1ccc(Cl)cc1 (stereo not drawn) ?
NSD2 inh: -4; DNMT1 inh: 2; Casp6 inh: 78*

How did Cc1ccccc1-c1ccc([C@H]2[C@H]3CN(S(=O)(=O)c4cn(C)cn4)CCCCN3[C@H]2CO)cc1 do in these assays?
Casp6 inh: 1

Results for O=C(C=Cc1ccco1)c1cc(Cl)ccc1O ?
NSD2 inh: 8; DNMT1 inh: 15; Casp6 inh: 45*

How did CCc1noc(C)c1C(=O)Nc1ccc(S(=O)(=O)N2CCCC(C)C2)cc1 (stereo not drawn) do in these assays?
NSD2 inh: -2; DNMT1 inh: 0; Casp6 inh: 42*

What do the screens show for `O=C(Nc1ccc2nc3n(c(=O)c2c1)CCCCC3)c1cc([N+](=O)[O-])ccc1F`?
DNMT1 inh: 16; Casp6 inh: 7; HCV NS3 hel inh: 1

How did C[C@@H]1CN([C@@H](C)CO)C(=O)c2cc(NC(=O)C3CC3)ccc2O[C@@H]1CN(C)C(=O)Nc1ccccc1 do in these assays?
Casp6 inh: 1

How did CCOC(=O)C1CCN(C(=O)COC(=O)c2ccc([N+](=O)[O-])o2)CC1 do in these assays?
NSD2 inh: 46; DNMT1 inh: -3; Casp6 inh: 56*

Results for CC1(C)CC2CC(C)(CN2C(=O)COC(=O)c2ccccc2C(F)(F)F)C1 (stereo not drawn) ?
NSD2 inh: -3; DNMT1 inh: 2; Casp6 inh: 6

What do the screens show for `Cc1ccc(NC(=O)CN2C(=O)S/C(=C\c3cc(C)n(-c4cccc(C(=O)O)c4)c3C)C2=O)cc1`?
NSD2 inh: -6; DNMT1 inh: -11; Casp6 inh: 39*; HCV NS3 hel inh: -11

What do the screens show for `CN(C)CCCN=c1cc(-c2ccccc2)oc2ccc(Cl)cc12`?
NSD2 inh: 17; DNMT1 inh: 52*; Casp6 inh: -27; HCV NS3 hel inh: -9

How did CCCNC(=O)C[C@@H]1C[C@H]2c3cc(NC(=O)COC)ccc3O[C@H]2[C@H](CO)O1 do in these assays?
Casp6 inh: 6

How did Cc1ccc(-c2ccc(/C=C3\SC(N4CCOCC4)=NC3=O)o2)cc1 do in these assays?
NSD2 inh: 3; DNMT1 inh: -2; Casp6 inh: 2; HCV NS3 hel inh: -7

What do the screens show for `O=C(O)c1ccccc1NS(=O)(=O)c1ccc(NNC(=S)Nc2ccc(OC(F)F)cc2)c([N+](=O)[O-])c1`?
NSD2 inh: 110*; DNMT1 inh: -20; Casp6 inh: 19; HCV NS3 hel inh: 10

Results for Cc1noc(C)c1S(=O)(=O)Nc1ccc2c(c1)C(=O)N([C@H](C)CO)C[C@@H](C)[C@H](CN(C)Cc1ccncc1)OCCCC[C@@H](C)O2 ?
Casp6 inh: 2

What do the screens show for `Nc1nnc(SCC(=O)NC2CCCC2)s1`?
NSD2 inh: -8; DNMT1 inh: 3; Casp6 inh: 0; HCV NS3 hel inh: 6

Results for C[C@@H]1CN([C@@H](C)CO)C(=O)c2cc(-c3ccccc3)cnc2O[C@@H]1CN(C)Cc1ccc(C(=O)O)cc1 ?
Casp6 inh: -4

What do the screens show for `CC(=Cc1ccccc1)C=C1SC(=S)N(CCCC(=O)Nc2ccc(C(=O)O)c(O)c2)C1=O`?
DNMT1 inh: 71*; Casp6 inh: 35

What do the screens show for `CCOc1ccccc1/C=C(\C(=O)O)c1ccc(S(=O)(=O)N2CCCCC2)s1`?
NSD2 inh: 13; DNMT1 inh: 8; Casp6 inh: 36*

What do the screens show for `C[C@H]1CCCCO[C@@H](CN(C)C(=O)C2CCCCC2)[C@@H](C)CN([C@@H](C)CO)C(=O)c2cc(NC(=O)Cc3ccccc3)ccc2O1`?
Casp6 inh: 3

How did COc1cc([C@@H]2OC[C@@H]3[C@H]2CO[C@@H]3c2ccc3c(c2)OCO3)ccc1O do in these assays?
DNMT1 inh: 7; Casp6 inh: 3

How did O=C(/C=C/c1ccco1)Nc1cccc2cccnc12 do in these assays?
NSD2 inh: 4; DNMT1 inh: 63*; Casp6 inh: 10; HCV NS3 hel inh: 10

Results for CO[C@H]1CN(C)C(=O)c2cc(NC(=O)Nc3ccccc3)ccc2OC[C@@H](C)N(C(=O)Nc2c(C)noc2C)C[C@H]1C ?
Casp6 inh: 36*

What do the screens show for `COCC(=O)Nc1ccc2c(c1)OC[C@H](C)N(C(=O)Cc1cccnc1)C[C@@H](C)[C@H](OC)CN(C)C2=O`?
Casp6 inh: 2

What do the screens show for `Cc1cccc(C)c1NS(=O)(=O)c1ccc(-c2ccc(=O)[nH]n2)o1`?
NSD2 inh: -5; DNMT1 inh: -1; Casp6 inh: 41*; HCV NS3 hel inh: -12

How did O=C(O)c1ccc(N2C(=O)/C(=C/c3ccc(-c4ccc([N+](=O)[O-])cc4)o3)C=C2c2ccccc2)cc1 do in these assays?
DNMT1 inh: 81*; HCV NS3 hel inh: 40*

What do the screens show for `COCCn1c(N)c(C#N)c2nc3ccccc3nc21`?
NSD2 inh: 9; DNMT1 inh: -7; HCV NS3 hel inh: 8

What do the screens show for `CCN(C(=O)COC(=O)c1oc2ccccc2c1C)c1c(N)n(Cc2ccccc2)c(=O)[nH]c1=O`?
NSD2 inh: 1; DNMT1 inh: 1; Casp6 inh: 54*

Results for O=C(O)/C(=C\c1cccc(F)c1)c1ccc(S(=O)(=O)N2CCCC2)s1 ?
NSD2 inh: 5; DNMT1 inh: 27; Casp6 inh: 57*

What do the screens show for `C/C(CC(=O)Nc1cc(C)ccn1)=N\NC(=O)c1cccc(C)c1O`?
NSD2 inh: -2; DNMT1 inh: -2; Casp6 inh: 53*; HCV NS3 hel inh: -1

Results for C[C@@H]1CN([C@@H](C)CO)C(=O)c2cc(NC(=O)Cc3ccccc3)ccc2O[C@@H](C)CCCCO[C@H]1CN(C)C(=O)c1ccccc1 ?
Casp6 inh: -1

Results for CC(C)c1ccc(NC(=O)C(c2ccccc2)N2CCN(C=O)CC2)cc1 (stereo not drawn) ?
NSD2 inh: -2; DNMT1 inh: -2; HCV NS3 hel inh: 0

Results for CC(=O)OC[C@]12CC[C@H]3[C@@](C)(CC[C@H]4C(C)(C)CCC[C@]34C)[C@@H]1CC(C1=CC(=O)OC1O)O2 (stereo partly drawn) ?
DNMT1 inh: 58*; Casp6 inh: 21

Results for O=C(N/N=C/c1ccccc1)c1c(O)c2ccccc2[nH]c1=O ?
NSD2 inh: -1; DNMT1 inh: 1; Casp6 inh: 2; HCV NS3 hel inh: 2

Results for COc1cc(/C=C2\SC(=O)N(c3cccc(Cl)c3)C2=O)cc([N+](=O)[O-])c1O ?
NSD2 inh: 2; DNMT1 inh: 71*; Casp6 inh: -7; HCV NS3 hel inh: 23

How did O=C(NC[C@@H]1CC[C@@H]2[C@@H](CN2Cc2cccc(Cl)c2)O1)C1CC1 do in these assays?
Casp6 inh: 0

Compound activity as filed in PubChem.
